# Screening data from PubChem.
# NF-kB neuron act – raises NF-kB expression in human neuronal cells | NF-kB reporter expression; stronger effect = higher value | fold change at 12.5 µM | hit rate 1.6% among 190,000 | AID 1239; in the data active = fold change above about 3.3
# FLuc stim CS – firefly luciferase counter-screen for stimulation assays. P08659. ATPlite luciferase biochemical, luminescence, 10 min; 0 = ATP-free wells, 1 = DMSO control. activation factor at 10 µM. 200,000 tested, under 10 active;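 active = luciferase activation factor, scaled between plate controls, of at least 2 with compound at 10 µM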
# Target sequence (P08659 whole entry, looked up): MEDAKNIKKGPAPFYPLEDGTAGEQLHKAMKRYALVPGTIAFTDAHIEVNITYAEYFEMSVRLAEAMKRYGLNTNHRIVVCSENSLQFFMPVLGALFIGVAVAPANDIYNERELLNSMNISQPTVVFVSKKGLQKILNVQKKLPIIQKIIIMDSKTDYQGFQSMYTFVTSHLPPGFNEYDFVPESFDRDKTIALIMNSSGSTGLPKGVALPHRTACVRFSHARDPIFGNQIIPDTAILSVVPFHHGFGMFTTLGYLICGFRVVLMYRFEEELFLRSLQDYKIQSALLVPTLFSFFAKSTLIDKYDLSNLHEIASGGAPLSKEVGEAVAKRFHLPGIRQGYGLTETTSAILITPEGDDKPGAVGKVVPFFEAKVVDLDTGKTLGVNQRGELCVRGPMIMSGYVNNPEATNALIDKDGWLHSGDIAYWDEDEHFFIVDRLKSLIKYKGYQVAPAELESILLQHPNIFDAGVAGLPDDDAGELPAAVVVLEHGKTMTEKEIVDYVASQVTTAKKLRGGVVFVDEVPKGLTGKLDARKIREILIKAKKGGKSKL
#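 Material: Luciferase/luciferin reagent mix; Doses: test compounds dosed from 2 mM stocks in 100% DMSO; Schedule: 10 min incubation after luciferase reagent addition, room temperature; Measured by: luminescence from luciferase reaction; Read-out: luminescence gain marking luciferase activators.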
# Rad51 HR inh – Rad51 (human) homologous recombination inhibition; Q06609; hRad51 DNA strand exchange, fluorescence dequenching; inhibition, % at 10 µM; hit rate 0.085% among 200,000; AID 1385;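 active = inhibition above 40% at the single screening dose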;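 note: 0% = DMSO control wells and 100% = blanks with heterologous ssDNA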
#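 Test system – preformed human Rad51 ssDNA filaments · Reagent – Donor/quencher-labelled 47-bp dsDNA substrate · Incubation – 37 °C 15-min filament assembly, 30-min compound preincubation, 15-min exchange · Signal – FRET fluorescence dequenching, excitation 485 nm, emission 520 nm · Read-out – percent inhibition from fluorescence, normalised to plate control and blank means · Benchmarks – plate control and blank wells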
# FLuc inhib CS – counter-screen for luciferase assay inhibitors: firefly luciferase inhibition. AID 1006. ATPLite firefly luciferase biochemical luminescence, 10 min. hit rate 1.5% among 200,000. P08659. inhibition, % at 10 µM;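 active = inhibition above about 50% when tested at 10 µM, limit read from the data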
# APP 5'UTR act – APP 5'UTR luciferase reporter activation. SH-SY5Y APP 5'UTR luciferase reporter, luminescence; zero percent = DMSO vehicle wells. activation, % at 2 µM. hit rate 1% among 190,000;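 active = activation above a set limit, based on mean plus 3 SD of controls, cut at about 140% in these data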
# STAT1 act – STAT1 signaling activation; NIH 3T3 STAT1-luciferase reporter, IFN-gamma, luminescence; 100% = IFN-gamma alone, no compound; activation (% of control), % at 5.5 µM; hit rate 2.6% among 200,000; AID 932;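 active = activation above the screen-wide mean activation plus 3 SD, cut at about 130% in these data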;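 note: raw ratio to IFN-gamma control signal so 100% means no change and 0% no light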
# STAT1 activ conf – STAT1 activation, confirmation assay. shares compounds with STAT1 act. NIH 3T3 STAT1-luciferase reporter, IFN-gamma potentiation, luminescence; 100% = IFN-gamma EC80 alone, no compound. activation (% of control), % at 5.7 µM. hit rate 97% among 1,200. AID 1262;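 active = activation above a set limit carried over from the earlier primary STAT1 screen, cut at about 140% in these data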;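 note: simple ratio to median IFN-gamma plus DMSO wells so 0% means no light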
# NFkB act – activates NF-kappaB, counter-screen to STAT1 activators. shares compounds with STAT1 act. AID 1306. activation (% of control), % at 5.7 µM. HEK293T NF-kB luciferase reporter, TNF-alpha stimulated, luminescence; 100% = TNF-alpha with vehicle only. hit rate 43% among 1,200;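 active = activation above the mean of solvent-only control wells plus 3 SD, set per campaign, cut at about 130% in these data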;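 note: TNF-alpha given at a submaximal dose yielding about 80% of full reporter signal; values are well signal over median control so 100% means no change and 0% no light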
# STAT3 act 2 – activates human STAT3, counter-screen to STAT1 activators | shares compounds with STAT1 act | U3A cells STAT3-luciferase reporter, IL-6, luminescence; cells lack STAT1; 100 = IL-6 alone, no compound effect | activation (% of control), % at 5.7 µM | hit rate 46% among 1,200;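 active = activation above the solvent-only control well mean plus 3 SD, set per plate batch, cut at about 110% in these data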;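 note: 0% = no luminescence and 100% = median IL-6 plus DMSO wells; higher means more STAT3 reporter activation so hits are non-selective activators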
# * = called active by the depositor; . = no result given. This is a sample that favours compounds with a hit; in the whole collection about 3.9% have one here.
SMILES,NF-kB neuron act,FLuc stim CS,Rad51 HR inh,FLuc inhib CS,APP 5'UTR act,STAT1 act,STAT1 activ conf,NFkB act,STAT3 act 2
Nc1c(C(=O)Nc2ccccc2F)sc2nc(-c3cccnc3)ccc12,.,.,-11,.,.,.,.,.,.
C/C(=N\O)c1sc(-c2ccccc2)nc1C,6.4*,0.5,23,48,177*,156*,190*,118,121*
COc1ccc(CN2C(=O)CC(C(=O)NCCc3ccc(S(N)(=O)=O)cc3)SC2=Nc2ccccc2)cc1 (stereo not drawn),1,1.1,1,-7,-17,96,.,.,.
Cc1cc(C)n2nc(/C(C#N)=C/c3ccccn3)c(C#N)c2n1,1.6,1.1,15,-6,-18,97,.,.,.
N/C(=N\OC(=O)COc1cc(Cl)c(Cl)cc1Cl)c1ccccn1,5.4*,0.9,-9,6,161*,159*,192*,143*,113*
O=C1Nc2ccccc2/C1=C\c1cccn1-c1ccc(OC(F)(F)F)cc1,1.1,1,2,-3,-9,102,.,.,.
CCOc1ccc2nc(SCC#N)c(C#N)cc2c1,1.7,1.1,1,-6,19,165*,166*,111,86
Cc1ccc(Nc2n[nH]c(C)c2[N+](=O)[O-])cc1C,7.7*,0.9,-2,10,210*,191*,239*,147*,117*
Cc1nnc(SCC(=O)NCC(=O)Nc2ccc(F)c(F)c2F)n1Cc1ccccc1,1,1,0,-4,9,101,.,.,.
O=C(Nc1ccc(Cl)c(C(F)(F)F)c1)c1ccncc1,1.2,1,17,0,-30,106,.,.,.
COC(=O)c1c(NC(=O)CN2CCC(C(N)=O)CC2)c2c(C)cccc2n1C,0.9,1.1,3,-5,10,101,.,.,.
Cc1ccc(N/C=C2/Sc3ccccc3NC2=O)cc1,1.7,0.8,-132,23,123,168*,192*,135*,90
Clc1ccc(-n2ncc3c(NCC4CCCO4)ncnc32)cc1 (stereo not drawn),3.4*,0.6,2,36,156*,163*,254*,133,110
NS(=O)(=O)c1ccc(N2C(=O)C(=O)/C(=C(/O)c3ccccc3)C2c2ccc(Cl)cc2)cc1 (stereo not drawn),.,.,-6,.,.,.,.,.,.
O=C(O)c1ccc(S(=O)(=O)Nc2cccc(CP(=O)(c3ccccc3)c3ccccc3)c2)cc1,.,.,2,.,.,.,.,.,.
Cn1/c(=N/N=C/c2ccc(Cl)c([N+](=O)[O-])c2)sc2ccccc21,1.4,0.9,.,11,9,96,.,.,.
NS(=O)(=O)c1ccc(NC(=O)COC(=O)c2ccc3c(c2)OCCO3)cc1,1.1,1.1,3,-9,15,98,.,.,.
CN(C)c1ccc(C(=O)OCC(=O)c2cccs2)cc1,5.2*,0.7,.,26,103,172*,215*,123,104
COC(=O)C1=C(COc2ccc(C=O)cc2OC)NC(=O)NC1c1cc(C)ccc1C (stereo not drawn),1.1,1,28,-3,-2,95,.,.,.
Cc1cccn2cc(COc3ccc(-c4ccccc4)cc3)nc12,1.7,0.9,10,13,44,162*,165*,106,115*
c1ccc(CNc2ccc3ccccc3n2)nc1,4.7*,0.6,5,36,162*,153*,200*,107,92
CCc1ccc(C2CC(=O)N(c3cccc(F)c3)C3=C2C(=O)OC3)cc1 (stereo not drawn),1.1,1.1,4,-5,1,96,.,.,.
CC(C)=CC(=O)Nc1nnc(-c2ccccc2)s1,3.2,1,3,3,9,162*,196*,135*,104
O=C(CSc1nnc2ccccn12)c1ccc2c(c1)OCCO2,3.2,0.8,9,20,123,158*,186*,132,130*
Cn1/c(=N/N=C/c2ccccn2)sc2ccccc21,5.3*,0.4,.,59*,114,152*,219*,142*,130*
SMILES,NF-kB neuron act,FLuc stim CS,Rad51 HR inh,FLuc inhib CS,APP 5'UTR act,STAT1 act,STAT1 activ conf,NFkB act,STAT3 act 2
Cc1c(C(=O)N2CCc3ccccc32)oc2ccccc12,8.2*,0.3,2,73*,156*,155*,217*,141*,150*
CC1(C)OC1COc1c2ccoc2cc2oc(=O)ccc12 (stereo not drawn),1.1,1,-1,-5,-24,101,.,.,.
c1ccc(Nc2nc(-c3ccccn3)cs2)cc1,7.5*,0.8,2,24,205*,158*,226*,150*,126*
COc1ccc(-c2nc(-c3ccc(Br)cc3)no2)c(OC)c1,6*,0.7,0,26,94,155*,233*,132,112*
CCOC(=O)CNC(=O)CSc1nnc(SCC(=O)NCC(=O)OCC)s1,0.95,1,2,2,4,102,.,.,.
O=C(Nc1cccnc1Cl)c1cc(-c2ccco2)on1,2.8,0.8,-6,21,22,127,.,.,.
CCCC(=O)Nc1ccc(-c2nc3cc(C)c(C)cc3o2)cc1,4.7*,0.8,6,25,53,202*,224*,141*,122*
Cc1cccc(Nc2nc3ccccc3s2)c1C,9.2*,0.6,.,41,158*,174*,218*,151*,108
Cc1ccccc1NC1=NCC(c2ccc([N+](=O)[O-])cc2)S1 (stereo not drawn),1.1,1.1,-133,-7,19,78,.,.,.
CC(=O)c1ccc(NCC2COc3ccccc3O2)c([N+](=O)[O-])c1 (stereo not drawn),3.1,1,-8,-2,145*,159*,229*,140*,220*
O=C(Nc1ccc(/C=C/c2nc3ccccc3o2)cc1)c1c(F)cccc1F,2.1,0.8,5,18,208*,175*,205*,131,105
COn1c(=O)c(-c2ccc(Cl)cc2)[n+]([O-])c2ccccc21,1.4,1,4,-4,-7,98,.,.,.
N#Cc1ccc(NC(=O)CCc2nc3ccccc3s2)cc1,1.1,1.1,4,-7,11,104,.,.,.
